In ChEMBL document CHEMBL1122278, “Gastric antisecretory 9H-xanthen-9-amines” (1983):

What was measured:
Rattus norvegicus [1] = experiment: Gastric antisecretory activity in pylorus-ligated rat at a concentration of 50 mg/kg perorally, expressed as increase in mean pH.; assay type: functional; details: route oral
Method in brief: (§1)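 Male Carworth Farms rats (270–360 g), fasted 18 h with water; compound in PEG 200 by gavage 1 h before pylorus ligation under ether. Killed 2 h after ligation; juice centrifuged, volume and pH measured, supernatant titrated with NaOH to pH 7.4, output = volume × titre. Mean of six to seven animals against controls.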

Rattus norvegicus [2] = experiment: Effect of intravenous administration of compound on acid secretion inhibition in the PLR; Value ranges from 0.3-2.7; assay type: functional
Method in brief: (§2)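 Male Carworth Farms rats (270–360 g), fasted 18 h, pylorus ligated under ether; compound in PEG 200 given intravenously at ligation, six rats per group. Gastric contents taken 2 h after ligation, centrifuged, titrated with NaOH to pH 7.4; output = volume × titre.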

Rattus norvegicus [3] = experiment: Effect of peroral administration of compound on acid secretion inhibition in the PLR; NS means no significant dose response.; assay type: functional, organism-based
Method in brief: (§3)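 Rats (male Carworth Farms, 270–360 g) fasted 18 h; compound in PEG 200 by gavage 1 h before pylorus ligation under ether, six per group. Gastric contents collected 2 h post-ligation; pH, volume, titre (NaOH to pH 7.4) measured, output = volume × titre.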

Rattus norvegicus [4] = experiment: Effect of intraduodenal administration of compound on acid secretion inhibition in the PLR; Value ranges from 0.8-4.8; assay type: functional
Rattus norvegicus [5] = experiment: Effect of intraduodenal administration of compound on acid secretion inhibition in the PLR; Value ranges from 1.4-7.8; assay type: functional
Rattus norvegicus [6] = experiment: Antisecretory activity in PLR after pre-incubation in gastric juice at pH 1.0 for 30 min at 15 mg/kg dose, measured as acid titreated; assay type: functional
Method in brief: (§4)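 Male Carworth Farms rats (270–360 g), fasted 18 h with water, pylorus ligated under ether. Compound in PEG 200 (80 mg/mL) added to gastric juice from separate 4-h ligated rats (stored frozen) at 7.5 mg/mL, juice neutralized with 1.0 N NaOH before or after addition, or left untreated (pH 1.0). Given intraduodenally right after ligation. Juice collected 2 h later; volume, titre (NaOH to pH 7.4), output = volume × titre.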

Canis familiaris [7] = experiment: Effect on pentagastrin-induced acid secretion in gastric fistula dogs, at 1 mg/kg, iv for 1 h; assay type: functional, Canis lupus familiaris, Stomach
Method in brief: (§5)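 Four chronic gastric fistula dogs (11.2–16.2 kg), fasted 24 h, saline infused via saphenous vein, then pentagastrin 8 (μg/kg)/h for maximal stimulation. After 1 h acid plateau, compound given 1 mg/kg iv in PEG 200. Juice collected at 15-min intervals and centrifuged; titratable acid output from volume × titre, as mean ± SE, equivalents per hour.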

Rattus norvegicus [8] = experiment: Antisecretory activity in PLR after pre-incubation in gastric juice at pH 1.0 for 2 min at 15 mg/kg dose, measured as acid output; assay type: functional; method in brief: as §4
Rattus norvegicus [9] = experiment: Effect of peroral administration of compound on acid secretion inhibition in the PLR; Value ranges from 4.7-14.9; assay type: functional; method in brief: as §3
Rattus norvegicus [10] = experiment: Effect of intravenous administration of compound on acid secretion inhibition in the PLR; Value ranges from 0.9-5.3; assay type: functional; method in brief: as §2
Rattus norvegicus [11] = experiment: Antisecretory activity in PLR after pre-incubation in neutralized juice for 60 min at 15 mg/kg dose, measured as acid titreated; assay type: functional; method in brief: as §4
Canis familiaris [12] = experiment: Effect on pentagastrin-induced acid secretion in gastric fistula dogs, at 1 mg/kg, iv for 2 h; assay type: functional, Canis lupus familiaris, Stomach; method in brief: as §5
Rattus norvegicus [13] = experiment: Antisecretory activity in PLR after pre-incubation in gastric juice at pH 1.0 for 2 min at 15 mg/kg dose, measured as volume; assay type: functional; method in brief: as §4
Canis familiaris [14] = experiment: Effect on pentagastrin-induced acid secretion in gastric fistula dogs, at 1 mg/kg, iv for 3 h; assay type: functional, Canis lupus familiaris, Stomach; method in brief: as §5
Rattus norvegicus [15] = experiment: Antisecretory activity in PLR after pre-incubation in gastric juice at pH 1.0 for 60 min at 15 mg/kg dose, measured as acid output; assay type: functional; method in brief: as §4
Rattus norvegicus [16] = experiment: Antisecretory activity in PLR after pre-incubation in gastric juice at pH 1.0 for 30 min at 15 mg/kg dose, measured as volume
Rattus norvegicus [17] = experiment: Antisecretory activity in PLR after pre-incubation in gastric juice at pH 1.0 for 60 min at 15 mg/kg dose, measured as acid titreated; assay type: functional; method in brief: as §4
Rattus norvegicus [18] = experiment: Gastric antisecretory activity in pylorus ligated rat at a concentration of 50 mg/kg perorally, expressed as % decrease in mean titratable acid output of gastric juice in treated vs. control groups.; assay type: functional; details: route oral; method in brief: as §1
Rattus norvegicus [19] = experiment: Antisecretory activity in PLR after pre-incubation in neutralized juice for 60 min at 15 mg/kg dose, measured as volume; assay type: functional; method in brief: as §4
Rattus norvegicus [20] = experiment: Antisecretory activity in PLR after preincubation in gastric juice at pH 1.0 for 2 min at 15 mg/kg dose, measured as acid titreated; assay type: functional; method in brief: as §4
Rattus norvegicus [21] = experiment: Antisecretory activity in PLR after pre-incubation in gastric juice at pH 1.0 for 30 min at 15 mg/kg dose, measured as acid output; assay type: functional; method in brief: as §4
Rattus norvegicus [22] = experiment: Antisecretory activity in PLR after preincubation in gastric juice at pH 1.0 for 60 min at 15 mg/kg dose, measured as volume; assay type: functional; method in brief: as §4
Rattus norvegicus [23] = experiment: Antisecretory activity in PLR after pre-incubation in neutralized juice for 60 min at 15 mg/kg dose, measured as acid output; assay type: functional; method in brief: as §4

CCN1CCCC(NC2c3ccccc3Oc3ccccc32)C1 (stereo unspecified)
Delta pH (Rattus norvegicus [1]): 5.6 | ED50 (Rattus norvegicus [2]): 1.2 mg/kg | ED50 (Rattus norvegicus [3]): Not significant | ED50 (Rattus norvegicus [4]): 2.3 mg/kg | ED50 (Rattus norvegicus [5]): 3.8 mg/kg | Acid titer (Rattus norvegicus [6]): 62 m equiv l-1 | Acid output (Canis familiaris [7]): 3.37 u equiv hr-1 | Change (Canis familiaris [7]): -72% | Acid output (Rattus norvegicus [8]): 191 u equiv 2hr-1 | ED50 (Rattus norvegicus [9]): 8.9 mg/kg | ED50 (Rattus norvegicus [10]): 2.3 mg/kg | Acid titer (Rattus norvegicus [11]): 26 m equiv l-1 | Acid output (Canis familiaris [12]): 2.46 u equiv hr-1 | Change (Canis familiaris [12]): -80% | Volume (Rattus norvegicus [13]): 4.6 mL | Acid output (Canis familiaris [14]): 4.6 u equiv hr-1 | Change (Canis familiaris [14]): -62% | Acid output (Rattus norvegicus [15]): 324 u equiv 2hr-1 | Volume (Rattus norvegicus [16]): 6 mL | Acid titer (Rattus norvegicus [17]): 59 m equiv l-1 | Delta TAO (Rattus norvegicus [18]): 98 | Volume (Rattus norvegicus [19]): 2.5 mL | Acid titer (Rattus norvegicus [20]): 43 m equiv l-1 | Acid output (Rattus norvegicus [21]): 367 u equiv 2hr-1 | Volume (Rattus norvegicus [22]): 5.6 mL | Acid output (Rattus norvegicus [23]): 70 u equiv 2hr-1
